{"data": "Assay results from different studies", "cell line": "HepG2", "read-out": "cell growth or viability", "note": "pIC50: −log10 of the molar value."}
{"Structure (SMILES)": "COc1ccc2c(c1)c1c(n2CO)CN2CCc3cc(OCc4ccccc4)c(OC)cc3C2C1 (stereo not drawn)", "conditions": "20 µM, 24 h", "endpoint": "viability", "result": "88.9%"}
{"Structure (SMILES)": "CC(C)(C)CC(C)(C)Nc1c(-c2cccnc2)nc2ncccn12", "test": "MTT", "conditions": "25 µM, 48 h", "endpoint": "viability", "result": "92.5%"}
{"Structure (SMILES)": "COc1ccc2c(c1)c1c(n2CO)CN2CCc3cc(OC)c(OCC(F)(F)F)cc3C2C1 (stereo not drawn)", "conditions": "10 µM, 24 h", "endpoint": "viability", "result": "96.6%"}
{"Structure (SMILES)": "CCCCCCn1c(-c2cccc(Cl)c2)n[nH]c1=S", "test": "resazurin", "conditions": "100 µM, 24 h", "endpoint": "viability", "result": "75%"}
{"Structure (SMILES)": "N=C(N)c1ccc(OCCCCCOc2ccc(C(=N)N)cc2)cc1", "test": "MTS", "conditions": "24 h", "endpoint": "CC50", "result": "> 20 µM"}
{"Structure (SMILES)": "CNc1cccc2cc(C(=O)NCc3ccc(C(=O)O)cc3)c(=O)[nH]c12", "test": "CCK-8", "conditions": "10 µM, 48 h", "endpoint": "cell death", "result": "6.1%"}
{"Structure (SMILES)": "COc1ccc2c(c1)c1c(n2CO)CN2CCc3cc(OC)c(OCc4ccc(F)cc4)cc3C2C1 (stereo not drawn)", "conditions": "5 µM, 24 h", "endpoint": "viability", "result": "104%"}
{"Structure (SMILES)": "COC1=CC(c2ccc[nH]2)=NC1=Cc1ccc(CCCCCCCCCCCO)[nH]1", "endpoint": "pIC50", "result": 4.94}
{"Structure (SMILES)": "Cc1[nH]c2ccccc2c(=O)c1-c1ccc(Oc2ccc(OC(F)(F)F)cc2)nc1", "test": "resazurin", "endpoint": "pIC50", "result": "< 5.00"}
{"Structure (SMILES)": "COc1cc2c(cc1OCc1ccccc1F)C1Cc3c(n(CO)c4ccccc34)CN1CC2 (stereo not drawn)", "conditions": "10 µM, 24 h", "endpoint": "viability", "result": "109%"}
{"Structure (SMILES)": "COC1=CC(c2cccn2C)=NC1=Cc1ccc(CCCCCCCCCC(C)O)[nH]1 (stereo not drawn)", "endpoint": "pIC50", "result": "< 4.00"}
{"Structure (SMILES)": "CC(=O)OC1c2c(ccc3ccc(=O)oc23)OC(C)(C)C1OC(=O)C(C)(O)C(C)O (stereo not drawn)", "test": "WST-1", "endpoint": "pIC50", "result": 4.61}
{"Structure (SMILES)": "N=C(N/N=C/c1ccccc1)N/N=C/c1ccccc1F", "test": "resazurin", "conditions": "24 h", "endpoint": "pIC50", "result": 4.22}
{"Structure (SMILES)": "COc1cc2[nH]c(C)c(-c3ccc(Oc4cccc(OC(F)(F)F)c4)cc3)c(=O)c2cc1Cl", "test": "resazurin", "endpoint": "pIC50", "result": "< 5.00"}
{"Structure (SMILES)": "COc1ccc2cc3[n+](cc2c1OC)CCc1cc2c(cc1-3)OCO2", "conditions": "10 µM, 24 h", "endpoint": "viability", "result": "102%"}
{"Structure (SMILES)": "COc1cc2[nH]c(C)c(-c3ccc(Oc4ccc(C(F)(F)F)cc4)cc3)c(=O)c2cc1Cl", "test": "resazurin", "endpoint": "pIC50", "result": "< 5.00"}
{"Structure (SMILES)": "CC(C)(C)CC(C)(C)Nc1c(-c2ccccc2)nc2ncccn12", "test": "MTT", "conditions": "25 µM, 48 h", "endpoint": "viability", "result": "67.4%"}
{"Structure (SMILES)": "COc1ccc(CCN2CCC(Nc3nc4ccccc4n3Cc3ccc(F)cc3)CC2)cc1", "test": "resazurin", "conditions": "10 µM, 24 h", "endpoint": "viability", "result": "68%"}
